For 6 molecules, mortality and Activity results are on record in ChEMBL document CHEMBL3046615, “Isolation of nematicidal compounds from Tagetes patula L. yellow flowers: structure-activity relationship studies against cyst nematode Heterodera zeae infective stage larvae” (2011).

Molecules are shown by their SMILES. Active and inactive are the calls of the source. The calls are words filed in the database; no cut-off is given here.

Assay [1] concerns Heterodera zeae. The assay is described as follows: Nematicidal activity against Heterodera zeae infective stage larvae assessed as nematode mortality at 0.5% under light conditions measured 48 hr post dose by stereoscopic microscopy. In kind it is functional. The essentials: (§1)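 Freshly hatched H. zeae second-stage juveniles, 100 per Petri plate, three replicates. Samples in MeOH, DMSO or water were tested in glass cavity blocks; petroleum ether samples were dried onto the block and larvae transferred on agar pieces. Percentages are dilutions of 30 mg/mL stocks (extracts/fractions) or 1 mg/mL stocks (pure compounds). Incubated at 28 ± 2 °C in light or dark box; mortality averaged over three replicates.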

The test system of assay [2] is Heterodera zeae. Description: Nematicidal activity against Heterodera zeae infective stage larvae assessed as nematode mortality at 1% under dark conditions measured 24 hr post dose by stereoscopic microscopy. In kind it is functional. The gist of the method:
as §1

Assay [3] deals with Heterodera zeae. The assay is described as follows: Nematicidal activity against Heterodera zeae infective stage larvae assessed as nematode mortality at 0.125% under light conditions measured 48 hr post dose by stereoscopic microscopy. In kind it is functional. The gist of the method: as §1
For assay [4], the system named is Heterodera zeae. The assay is described as follows: Nematicidal activity against Heterodera zeae infective stage larvae assessed as nematode mortality at 0.25% under light conditions measured 48 hr post dose by stereoscopic microscopy. In kind it is functional. The essentials:
as §1

The subject of assay [5] is Heterodera zeae. The assay is described as follows: Nematicidal activity against Heterodera zeae infective stage larvae assessed as nematode mortality at 0.125% under light conditions measured 24 hr post dose by stereoscopic microscopy. In kind it is functional. The essentials: as §1
Assay [6] relates to Heterodera zeae. The assay is described as follows: Nematicidal activity against Heterodera zeae infective stage larvae assessed as nematode mortality at 0.25% under light conditions measured 24 hr post dose by stereoscopic microscopy. In kind it is functional. The gist of the method: as §1
Assay [7] deals with Heterodera zeae. Description: Nematicidal activity against Heterodera zeae infective stage larvae assessed as nematode mortality at 0.5% under light conditions measured 24 hr post dose by stereoscopic microscopy. In kind it is functional. The gist of the method: as §1
Assay [8] relates to Heterodera zeae. The assay is described as follows: Nematicidal activity against Heterodera zeae infective stage larvae assessed as nematode mortality at 1% under light conditions measured 24 hr post dose by stereoscopic microscopy. In kind it is functional. The gist of the method: as §1
Assay [9] relates to Heterodera zeae. The assay is described as follows: Nematicidal activity against Heterodera zeae infective stage larvae assessed as nematode mortality at 0.125% under dark conditions measured 5 to 60 min post dose by stereoscopic microscopy. In kind it is functional, organism-based. The essentials: (§2)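 H. zeae freshly hatched second-stage juveniles, 100 per plate, three replicates, at 28 ± 2 °C under light or in a dark box. Dilutions are % of a stock: 30 mg/mL for extracts/fractions, 1 mg/mL for pure compounds. Methanol-, DMSO- or water-soluble samples were tested in glass cavity blocks. Petroleum ether-soluble samples were air-dried in the block and covered with agar pieces bearing cultured larvae. Mortality was followed over 5–60 min; each value is the mean of three experiments.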

In assay [10] the test system is Heterodera zeae. The assay is described as follows: Nematicidal activity against Heterodera zeae infective stage larvae assessed as nematode mortality at 0.25% under dark conditions measured 5 to 60 min post dose by stereoscopic microscopy. In kind it is functional, organism-based. The essentials:
as §2

Assay [11] concerns Heterodera zeae. The assay is described as follows: Nematicidal activity against Heterodera zeae infective stage larvae assessed as nematode mortality at 0.5% under dark conditions measured 5 to 60 min post dose by stereoscopic microscopy. In kind it is functional, organism-based. The essentials: as §2
Assay [12] concerns Heterodera zeae. The assay is described as follows: Nematicidal activity against Heterodera zeae infective stage larvae assessed as nematode mortality at 1% under dark conditions measured 5 to 60 min post dose by stereoscopic microscopy. In kind it is functional, organism-based. The essentials: as §2
Assay [13] relates to Heterodera zeae. The assay is described as follows: Nematicidal activity against Heterodera zeae infective stage larvae assessed as nematode mortality at 2% under dark conditions measured 5 to 60 min post dose by stereoscopic microscopy. In kind it is functional, organism-based. The gist of the method:
as §2

Assay [14] deals with Heterodera zeae. Description: Nematicidal activity against Heterodera zeae infective stage larvae assessed as nematode mortality at 5% under dark conditions measured 5 to 60 min post dose by stereoscopic microscopy. In kind it is functional, organism-based. The gist of the method:
as §2

For assay [15], the system named is Heterodera zeae. Description: Nematicidal activity against Heterodera zeae infective stage larvae assessed as nematode mortality at 0.125% under light conditions measured 5 to 60 min post dose by stereoscopic microscopy. In kind it is functional, organism-based. The gist of the method: as §2
Assay [16] deals with Heterodera zeae. The assay is described as follows: Nematicidal activity against Heterodera zeae infective stage larvae assessed as nematode mortality at 0.25% under light conditions measured 5 to 60 min post dose by stereoscopic microscopy. In kind it is functional, organism-based. The essentials: as §2
Assay [17] relates to Heterodera zeae. The assay is described as follows: Nematicidal activity against Heterodera zeae infective stage larvae assessed as nematode mortality at 0.5% under light conditions measured 5 to 60 min post dose by stereoscopic microscopy. In kind it is functional, organism-based. The gist of the method: as §2
The test system of assay [18] is Heterodera zeae. Description: Nematicidal activity against Heterodera zeae infective stage larvae assessed as nematode mortality at 1% under light conditions measured 5 to 60 min post dose by stereoscopic microscopy. In kind it is functional, organism-based. The gist of the method: as §2
Assay [19] has as its system Heterodera zeae. Description: Nematicidal activity against Heterodera zeae infective stage larvae assessed as nematode mortality at 2% under light conditions measured 5 to 60 min post dose by stereoscopic microscopy. In kind it is functional, organism-based. The gist of the method: as §2
The subject of assay [20] is Heterodera zeae. Description: Nematicidal activity against Heterodera zeae infective stage larvae assessed as nematode mortality at 5% under light conditions measured 5 to 60 min post dose by stereoscopic microscopy. In kind it is functional, organism-based. The essentials: as §2
In assay [21] the test system is Heterodera zeae. Description: Nematicidal activity against Heterodera zeae infective stage larvae assessed as nematode mortality at 0.125% under dark conditions measured 48 hr post dose by stereoscopic microscopy. In kind it is functional. The essentials:
as §1

The test system of assay [22] is Heterodera zeae. The assay is described as follows: Nematicidal activity against Heterodera zeae infective stage larvae assessed as nematode mortality at 0.25% under dark conditions measured 48 hr post dose by stereoscopic microscopy. In kind it is functional. The gist of the method: as §1
Assay [23] concerns Heterodera zeae. The assay is described as follows: Nematicidal activity against Heterodera zeae infective stage larvae assessed as nematode mortality at 0.125% under dark conditions measured 24 hr post dose by stereoscopic microscopy. In kind it is functional. The essentials:
as §1

For assay [24], the system named is Heterodera zeae. The assay is described as follows: Nematicidal activity against Heterodera zeae infective stage larvae assessed as nematode mortality at 0.25% under dark conditions measured 24 hr post dose by stereoscopic microscopy. In kind it is functional. The gist of the method:
as §1

In assay [25] the test system is Heterodera zeae. The assay is described as follows: Nematicidal activity against Heterodera zeae infective stage larvae assessed as nematode mortality at 0.5% under dark conditions measured 24 hr post dose by stereoscopic microscopy. In kind it is functional. The essentials:
as §1

Assay [26] concerns Heterodera zeae. Description: Nematicidal activity against Heterodera zeae infective stage larvae assessed as nematode mortality at 1% under dark conditions measured 48 hr post dose by stereoscopic microscopy. In kind it is functional. The gist of the method: as §1
In assay [27] the test system is Heterodera zeae. The assay is described as follows: Nematicidal activity against Heterodera zeae infective stage larvae assessed as nematode mortality at 0.5% under dark conditions measured 48 hr post dose by stereoscopic microscopy. In kind it is functional. The gist of the method:
as §1

Turning to `COC(=O)c1ccc(O)c(O)c1` [METHYL PROTOCATECHUATE], the mortality stood at 100% in the assay on Heterodera zeae [1]; 60% in the assay with Heterodera zeae [2]; 100% with Heterodera zeae [3]; 100% in the assay with Heterodera zeae [4]; 50% with Heterodera zeae [5]; 50% with Heterodera zeae [6]. Further, the mortality is 70% in the assay on Heterodera zeae [7]; 100% with Heterodera zeae [8]; 100% in the assay on Heterodera zeae [21]; 100% in the assay with Heterodera zeae [22]; 10% in the assay on Heterodera zeae [23]; 10% with Heterodera zeae [24]. For the same molecule, the mortality was 20% in the assay with Heterodera zeae [25], 100% in the assay with Heterodera zeae [26] and 100% in the assay on Heterodera zeae [27]. The result in the assay on Heterodera zeae [9], in the assay with Heterodera zeae [10], in the assay with Heterodera zeae [11], in the assay with Heterodera zeae [12], with Heterodera zeae [13] and in the assay with Heterodera zeae [14] was inactive. Also, the result in the assay with Heterodera zeae [15], in the assay on Heterodera zeae [16], in the assay with Heterodera zeae [17], in the assay on Heterodera zeae [18], in the assay with Heterodera zeae [19] and with Heterodera zeae [20] was inactive.

In the case of `c1csc(-c2ccc(-c3cccs3)s2)c1` [ALPHA-TERTHIENYL], the mortality in the assay on Heterodera zeae [2], in the assay with Heterodera zeae [5], in the assay on Heterodera zeae [6], in the assay with Heterodera zeae [7], with Heterodera zeae [8] and with Heterodera zeae [23] was 100% each time. The mortality in the assay with Heterodera zeae [24] and with Heterodera zeae [25] was 100% each time. The outcome in the assay on Heterodera zeae [9], in the assay on Heterodera zeae [10], with Heterodera zeae [11], with Heterodera zeae [12], in the assay with Heterodera zeae [13] and in the assay on Heterodera zeae [14] was inactive. Besides, the outcome with Heterodera zeae [15], in the assay with Heterodera zeae [16], in the assay with Heterodera zeae [17], with Heterodera zeae [18], in the assay on Heterodera zeae [19] and in the assay with Heterodera zeae [20] was inactive.

For `COc1cc(C(=O)O)cc(OC)c1OC` [3,4,5-TRIMETHOXYBENZOIC ACID], the mortality is listed as 100% in the assay on Heterodera zeae [2]; 100% in the assay on Heterodera zeae [3]; 100% in the assay with Heterodera zeae [4]; 90% in the assay on Heterodera zeae [5]; 90% in the assay on Heterodera zeae [6]; 100% in the assay with Heterodera zeae [7]. The mortality in the assay with Heterodera zeae [8] was 100%; in the assay with Heterodera zeae [21], 100%; in the assay on Heterodera zeae [22], 100%; with Heterodera zeae [23], 80%; with Heterodera zeae [24], 90%; with Heterodera zeae [25] it was 90%. In the assay with Heterodera zeae [27], the mortality is reported as 100%. In addition, the outcome in the assay with Heterodera zeae [9], in the assay on Heterodera zeae [10], in the assay on Heterodera zeae [11], in the assay with Heterodera zeae [12], in the assay on Heterodera zeae [13] and in the assay with Heterodera zeae [14] was inactive. The result in the assay with Heterodera zeae [15], with Heterodera zeae [16], in the assay with Heterodera zeae [17], with Heterodera zeae [18], in the assay with Heterodera zeae [19] and with Heterodera zeae [20] was inactive.

Regarding `O=C(O)c1ccc(O)c(O)c1` [PROTOCATECHUIC ACID], the mortality turned out to be 100% with Heterodera zeae [1]; 40% in the assay with Heterodera zeae [2]; 100% with Heterodera zeae [3]; 100% with Heterodera zeae [4]; 50% in the assay on Heterodera zeae [5]; 50% with Heterodera zeae [6]. Further, the mortality turned out to be 50% in the assay with Heterodera zeae [7]; 100% in the assay with Heterodera zeae [8]; 100% with Heterodera zeae [21]; 100% with Heterodera zeae [22]; 10% in the assay with Heterodera zeae [23]; 10% in the assay with Heterodera zeae [24]. Also, the mortality with Heterodera zeae [25] is given as 40%; in the assay on Heterodera zeae [26], 100%; in the assay on Heterodera zeae [27], 100%. The result with Heterodera zeae [9], in the assay on Heterodera zeae [10], in the assay on Heterodera zeae [11], in the assay on Heterodera zeae [12], in the assay with Heterodera zeae [13] and in the assay on Heterodera zeae [14] was inactive. The result in the assay with Heterodera zeae [15], in the assay with Heterodera zeae [16], with Heterodera zeae [17], in the assay on Heterodera zeae [18], in the assay with Heterodera zeae [19] and in the assay on Heterodera zeae [20] was inactive.

Take `O=C(O)c1cc(O)c(O)c(O)c1` [GALLIC ACID]: the mortality in the assay on Heterodera zeae [2], in the assay with Heterodera zeae [5], with Heterodera zeae [6], in the assay with Heterodera zeae [7], in the assay with Heterodera zeae [8] and in the assay with Heterodera zeae [23] was 100% each time. Besides, the mortality in the assay with Heterodera zeae [24] and in the assay on Heterodera zeae [25] was 100% in each case. Further, the result with Heterodera zeae [9], in the assay on Heterodera zeae [10], with Heterodera zeae [11], in the assay on Heterodera zeae [12], with Heterodera zeae [13] and in the assay with Heterodera zeae [14] was inactive. Moreover, the outcome with Heterodera zeae [15], with Heterodera zeae [16], in the assay with Heterodera zeae [17], in the assay with Heterodera zeae [18], in the assay on Heterodera zeae [19] and with Heterodera zeae [20] was inactive.

Regarding `CCCCC/C=C\C/C=C\CCCCCCCC(=O)O` [LINOLEIC ACID], the mortality in the assay on Heterodera zeae [2], in the assay with Heterodera zeae [5], with Heterodera zeae [6], in the assay on Heterodera zeae [7], with Heterodera zeae [8] and in the assay with Heterodera zeae [23] was 100% in each case. For the same molecule, the mortality in the assay on Heterodera zeae [24] and in the assay with Heterodera zeae [25] was 100% throughout. The result in the assay on Heterodera zeae [9], with Heterodera zeae [10], with Heterodera zeae [11], in the assay on Heterodera zeae [12], with Heterodera zeae [13] and with Heterodera zeae [14] was inactive. Also, the result in the assay with Heterodera zeae [15], in the assay on Heterodera zeae [16], with Heterodera zeae [17], in the assay with Heterodera zeae [18], in the assay on Heterodera zeae [19] and in the assay with Heterodera zeae [20] was inactive.
